Experimental data as given in ChEMBL document CHEMBL1137537, “Novel oxotremorine-related heterocyclic derivatives: Synthesis and in vitro pharmacology at the muscarinic receptor subtypes” (Bioorg Med Chem, 2007).

What was measured:
[1] = molecular target: T1, Muscarinic acetylcholine receptor M2 (Homo sapiens, UniProt P08172); experiment: Displacement of [3H]QNB from human muscarinic M2 receptor expressed in CHO cells; type: cell-based
T1 sequence (P08172 whole entry): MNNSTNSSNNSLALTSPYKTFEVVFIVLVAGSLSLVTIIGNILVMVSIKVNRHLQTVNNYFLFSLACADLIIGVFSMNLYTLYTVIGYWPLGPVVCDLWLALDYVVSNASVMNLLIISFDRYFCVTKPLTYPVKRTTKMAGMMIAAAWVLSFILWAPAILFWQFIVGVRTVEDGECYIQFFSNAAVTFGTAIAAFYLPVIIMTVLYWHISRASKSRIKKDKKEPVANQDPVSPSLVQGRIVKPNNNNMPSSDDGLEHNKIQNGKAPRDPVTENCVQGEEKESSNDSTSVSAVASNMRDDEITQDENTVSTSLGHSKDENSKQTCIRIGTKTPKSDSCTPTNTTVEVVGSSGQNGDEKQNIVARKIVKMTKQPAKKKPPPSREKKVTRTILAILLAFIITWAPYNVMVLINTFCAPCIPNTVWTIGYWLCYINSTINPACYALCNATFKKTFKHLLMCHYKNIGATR
Summary of the method: (§1)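 Membranes (10-50 µg protein) from stable CHO lines expressing human m2-m5, competed against 180 pM [3H]QNB in 50 mM Tris-HCl pH 7.4 with 1% DMSO; 120 min at 25 °C to equilibrium; nonspecific binding with 0.5 µM atropine; GF-C filtration, scintillation counting; IC50 by logistic fit, Ki via Cheng–Prusoff using saturation-derived KD (5–2500 pM [3H]QNB).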

[2] = molecular target: Muscarinic acetylcholine receptor M3 (Cavia porcellus) (UniProt Q8VH26); experiment: Antagonist activity at muscarinic M3 receptor in guinea-pig ileum; type: functional, tissue-based
Summary of the method: (§2)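 Antagonist mode: after 30 min incubation with test compound (10 nM–100 µM), concentration–response curve to full agonist (bethanechol or McN-A-343) repeated; pKB as molar concentration giving twofold EC50 shift, Furchgott's method; mean of 6-8 experiments.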

[3] = molecular target: T2, Muscarinic acetylcholine receptor M4 (Homo sapiens, UniProt P08173); experiment: Displacement of [3H]QNB from human muscarinic M4 receptor expressed in CHO cells; type: cell-based; summary of the method: as §1
T2 sequence (P08173 whole entry): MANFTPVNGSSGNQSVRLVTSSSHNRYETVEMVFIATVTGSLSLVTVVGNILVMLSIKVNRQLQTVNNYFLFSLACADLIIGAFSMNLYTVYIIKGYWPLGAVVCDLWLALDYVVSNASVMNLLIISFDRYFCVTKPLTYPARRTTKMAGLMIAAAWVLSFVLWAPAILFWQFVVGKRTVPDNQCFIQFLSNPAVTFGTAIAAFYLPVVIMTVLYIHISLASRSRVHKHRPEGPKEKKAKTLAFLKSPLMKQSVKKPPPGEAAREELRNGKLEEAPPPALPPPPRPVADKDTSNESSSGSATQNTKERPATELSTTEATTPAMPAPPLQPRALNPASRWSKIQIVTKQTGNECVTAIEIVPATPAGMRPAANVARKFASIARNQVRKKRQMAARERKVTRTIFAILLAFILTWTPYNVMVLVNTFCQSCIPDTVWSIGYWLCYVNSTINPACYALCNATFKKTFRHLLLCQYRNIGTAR

[4] = molecular target: T3, Muscarinic acetylcholine receptor M5 (Homo sapiens, UniProt P08912); experiment: Displacement of [3H]QNB from human muscarinic M5 receptor expressed in CHO cells; type: cell-based
T3 sequence (P08912 whole entry): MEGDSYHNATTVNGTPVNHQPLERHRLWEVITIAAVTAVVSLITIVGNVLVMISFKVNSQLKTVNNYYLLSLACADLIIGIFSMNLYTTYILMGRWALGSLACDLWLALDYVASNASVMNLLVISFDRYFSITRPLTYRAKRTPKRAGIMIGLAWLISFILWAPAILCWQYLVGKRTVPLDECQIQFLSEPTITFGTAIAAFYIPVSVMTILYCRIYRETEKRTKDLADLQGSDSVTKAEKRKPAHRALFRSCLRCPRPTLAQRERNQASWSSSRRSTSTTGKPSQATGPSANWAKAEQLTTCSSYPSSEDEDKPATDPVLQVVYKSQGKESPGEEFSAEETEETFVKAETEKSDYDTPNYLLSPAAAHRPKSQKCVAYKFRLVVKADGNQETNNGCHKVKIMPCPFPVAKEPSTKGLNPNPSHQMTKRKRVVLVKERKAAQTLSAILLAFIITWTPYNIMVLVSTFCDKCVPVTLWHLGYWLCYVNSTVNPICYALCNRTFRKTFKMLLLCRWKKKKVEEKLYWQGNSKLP

[5] = molecular target: Muscarinic acetylcholine receptor M3 (Cavia porcellus) (UniProt Q8VH26); experiment: Intrinsic activity at muscarinic M3 receptor in guinea-pig ileum relative to benthanechol; type: tissue-based
Summary of the method: (§3)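 Intrinsic activity as ratio of compound's maximal response to that of reference full agonist (McN-A-343 for vas deferens, bethanechol for atrium and ileum), from cumulative concentration–response curves; mean of 6-8 experiments.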

[6] = Antagonist activity at muscarinic M2 receptor in electrically stimulated guinea-pig left atrium; type: functional, Cavia porcellus, Cardiac atrium; summary of the method: as §2
[7] = Antagonist activity at muscarinic M1 receptor in electrically stimulated New Zealand rabbit vas deferens; type: functional, Oryctolagus cuniculus; summary of the method: as §2
Oryctolagus cuniculus = species on record: Oryctolagus cuniculus; experiment: Intrinsic activity at muscarinic M1 receptor in electrically stimulated New Zealand rabbit vas deferens relative to McN-A-343; type: tissue-based; summary of the method: as §3
[8] = molecular target: T4, Muscarinic acetylcholine receptor M1 (Homo sapiens, UniProt P11229); experiment: biochemical; type: cell-based, CHO
T4 sequence (P11229 whole entry): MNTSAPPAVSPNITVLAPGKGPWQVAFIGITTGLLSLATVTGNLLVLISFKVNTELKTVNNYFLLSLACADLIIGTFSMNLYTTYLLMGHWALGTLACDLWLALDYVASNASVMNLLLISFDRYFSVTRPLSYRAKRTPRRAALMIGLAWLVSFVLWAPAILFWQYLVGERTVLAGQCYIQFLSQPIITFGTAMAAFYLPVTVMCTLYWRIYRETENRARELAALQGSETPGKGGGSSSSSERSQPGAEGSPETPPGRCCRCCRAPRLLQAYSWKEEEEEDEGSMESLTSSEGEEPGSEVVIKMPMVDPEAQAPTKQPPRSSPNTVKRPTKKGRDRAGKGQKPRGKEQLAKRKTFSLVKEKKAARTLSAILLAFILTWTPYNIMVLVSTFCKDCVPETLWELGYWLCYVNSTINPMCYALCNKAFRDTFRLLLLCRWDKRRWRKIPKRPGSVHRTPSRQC

[9] = molecular target: Muscarinic acetylcholine receptor M3 (Homo sapiens, UniProt P20309); experiment: Displacement of [3H]QNB from human muscarinic M3 receptor expressed in CHO cells; type: cell-based
Cavia porcellus = species on record: Cavia porcellus; experiment: Intrinsic activity at muscarinic M2 receptor in electrically stimulated guinea-pig left atrium relative to benthanechol; type: tissue-based; conditions: Cardiac atrium; summary of the method: as §3
[10] = molecular target: T5, Muscarinic acetylcholine receptor M3 (Cavia porcellus, UniProt Q8VH26); experiment: Agonist activity at muscarinic M3 receptor in guinea-pig ileum; type: functional, tissue-based
Summary of the method: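 Guinea-pig ileal segments 2–3 cm, 1.0 g tension, 37 °C Krebs-Henseleit with carbogen, 45 min equilibration; isometric contractions to cumulative agonist concentrations; pEC50 by least-squares linear regression; mean of 6-8 experiments.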

[11] = Binding affinity to muscarinic M2 receptor in electrically stimulated guinea-pig left atrium; type: tissue-based, Cavia porcellus, Cardiac atrium
Summary of the method: (§4)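 Apparent affinity pKD: for full agonists by receptor inactivation with phenoxybenzamine (1-10 µM, 20-30 min); for partial agonists by McKay's method comparing curves with reference full agonist; mean of 6-8 experiments.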

[12] = Agonist activity at muscarinic M2 receptor in electrically stimulated guinea-pig left atrium; type: functional, tissue-based; conditions: Cavia porcellus, Cardiac atrium
[13] = molecular target: T5, Muscarinic acetylcholine receptor M3; experiment: Binding affinity to muscarinic M3 receptor in guinea-pig ileum; type: tissue-based; summary of the method: as §4
[14] = Binding affinity to muscarinic M1 receptor in electrically stimulated New Zealand rabbit vas deferens; type: tissue-based, Oryctolagus cuniculus; summary of the method: as §4
[15] = Agonist activity at muscarinic M1 receptor in electrically stimulated New Zealand rabbit vas deferens; type: functional, tissue-based; conditions: Oryctolagus cuniculus

Sequence of Muscarinic acetylcholine receptor M3 (Homo sapiens, UniProt P20309) (P20309 whole entry): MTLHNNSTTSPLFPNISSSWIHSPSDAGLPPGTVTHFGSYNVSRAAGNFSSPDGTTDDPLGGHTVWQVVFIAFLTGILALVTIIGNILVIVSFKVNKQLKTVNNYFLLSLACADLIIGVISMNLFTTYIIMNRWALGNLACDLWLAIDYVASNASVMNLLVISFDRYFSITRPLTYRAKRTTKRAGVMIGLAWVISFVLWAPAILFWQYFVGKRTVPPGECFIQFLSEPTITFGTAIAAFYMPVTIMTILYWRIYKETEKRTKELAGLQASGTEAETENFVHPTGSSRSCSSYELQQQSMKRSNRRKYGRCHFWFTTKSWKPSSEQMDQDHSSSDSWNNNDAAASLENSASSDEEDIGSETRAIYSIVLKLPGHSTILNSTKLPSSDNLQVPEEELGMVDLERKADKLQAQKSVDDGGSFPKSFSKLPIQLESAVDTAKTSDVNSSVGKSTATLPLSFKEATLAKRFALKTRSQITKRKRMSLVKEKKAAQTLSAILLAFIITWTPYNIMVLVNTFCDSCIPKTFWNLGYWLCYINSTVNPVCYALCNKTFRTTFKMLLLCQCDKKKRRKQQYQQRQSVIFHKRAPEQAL
T5 sequence (Q8VH26 whole entry): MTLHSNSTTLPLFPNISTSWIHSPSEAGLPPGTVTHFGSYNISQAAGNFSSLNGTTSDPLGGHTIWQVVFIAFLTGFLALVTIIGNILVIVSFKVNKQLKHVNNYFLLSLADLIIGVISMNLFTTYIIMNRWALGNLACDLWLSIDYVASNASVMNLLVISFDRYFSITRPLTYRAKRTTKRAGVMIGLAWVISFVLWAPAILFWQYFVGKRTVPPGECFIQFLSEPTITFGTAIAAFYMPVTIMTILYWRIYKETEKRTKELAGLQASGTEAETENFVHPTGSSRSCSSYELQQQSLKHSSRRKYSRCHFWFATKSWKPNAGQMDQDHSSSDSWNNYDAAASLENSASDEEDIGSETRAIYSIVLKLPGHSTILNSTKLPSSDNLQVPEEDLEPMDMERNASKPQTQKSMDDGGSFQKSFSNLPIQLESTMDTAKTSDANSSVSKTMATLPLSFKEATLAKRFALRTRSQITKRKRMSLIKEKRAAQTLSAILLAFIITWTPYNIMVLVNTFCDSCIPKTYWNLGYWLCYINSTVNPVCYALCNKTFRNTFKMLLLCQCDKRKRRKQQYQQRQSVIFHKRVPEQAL
Sequence of Muscarinic acetylcholine receptor M3 (Cavia porcellus) (Q8VH26 1-587): as the sequence (Q8VH26 whole entry) above

| Structure (SMILES) | Ki [1] [µM] | pKb [2] | Ki [3] [µM] | Ki [4] [µM] | Intrinsic activity [5] | pKb [6] | pKb [7] | Intrinsic activity (Oryctolagus cuniculus) | Ki [8] [µM] | Ki [9] [µM] | Intrinsic activity (Cavia porcellus) | EC50 [10] [µM] | pKd [11] | EC50 [12] [µM] | Kd [13] [µM] | pKd [14] | EC50 [15] [µM] |
| --- | --- | --- | --- | --- | --- | --- | --- | --- | --- | --- | --- | --- | --- | --- | --- | --- | --- |
| O=C(O)C(=O)O.O=C1CCON1CC#CCN1CCCCC1 | 0.04 | 5.55 | 0.792 | 0.544 | 0 | 5.94 | 6.45 | 0 | 0.819 | 0.537 | 0.2 |  |  |  |  |  |  |
| C(#CCN1CCCCC1)COC1=NOCC1.O=C(O)C(=O)O | 0.876 |  | 6.04 | 5.14 | 1 |  | 5.91 | 0 | 4.55 | 3.92 | 0.6 | 1.78 | 6.22 | 1.1 | 21.9 |  |  |
| O=C1CCON1CC#CCN1C2CCCC1CC2 | > 10 |  |  | > 10 |  |  |  |  |  |  |  |  |  |  |  |  |  |
| C(#CCOc1ccon1)CO/N=C1\CN2CCC1CC2.O=C(O)/C=C/C(=O)O |  |  |  |  | 0.9 |  | 5.85 | 0 |  |  | 0.7 | 1.02 | 5.97 | 3.09 | 3.63 |  |  |
| CN(C)CC#CCOc1cc(-c2ccccc2)on1 | > 10 |  |  | > 10 |  |  |  |  |  |  |  |  |  |  |  |  |  |
| Cc1cc(OCC#CCN(C)C)no1.O=C(O)/C=C/C(=O)O | 3.8 |  | 1.1 | > 10 | 1.1 |  |  | 0.6 | > 10 | > 10 | 1 | 0.794 | 3.56 | 0.513 | 39.8 | 5.45 | 3.47 |
| C[N+]1(CC#CCN2OCCC2=O)CCc2ccccc2C1 (stereo unspecified) | > 10 |  |  | > 10 |  |  |  |  |  |  |  |  |  |  |  |  |  |
| C[N+]1(CC#CCOC2=NOCC2)CCCCC1.[I-] | 0.219 |  | 1.68 | 4.12 | 1 |  |  | 0.4 | 7.37 | 4.74 | 1 | 0.269 | 6.74 | 0.0457 | 0.295 | 6.51 | 0.794 |
| Cc1cc(OCC#CCN2CCCC2)no1.O=C(O)/C=C/C(=O)O | > 10 |  |  | > 10 | 0.4 | 4.81 | 5.66 | 0 |  |  | 0 | 15.1 |  |  | 15.5 |  |  |
| Cc1cc(OCC#CC[N+](C)(C)C)no1.[I-] | 0.05 |  | 0.682 | 6.31 | 1 |  |  | 0.9 | > 10 | 3.99 | 1 | 0.00724 | 7.03 | 0.00661 | 0.676 | 6.97 | 0.0398 |
| C[N+]1(CC#CCOC2=NOCC2)CCc2ccccc21 (stereo unspecified) | 4.1 |  | > 10 | > 10 |  |  |  |  | > 10 | 5.54 |  |  |  |  |  |  |  |
| C[N+]1(CC#CCN2OCCC2=O)CCCCC1 | > 10 |  |  | > 10 |  |  |  |  |  |  |  |  |  |  |  |  |  |
| C(#CCN1CCc2ccccc2C1)COC1=NOCC1 | > 10 |  |  | > 10 |  |  |  |  |  |  |  |  |  |  |  |  |  |
| C[N+]12CCC(CC1)/C(=N/OCC#CCOc1ccon1)C2.[I-] | > 10 |  |  | > 10 | 0.7 |  |  | 0.9 |  |  |  | 3.55 |  | > 100 | 9.33 | 3.82 | 4.27 |
| C[N+]1(CC#CCN2OCCC2=O)CCc2ccccc21 (stereo unspecified) | > 10 |  |  | > 10 |  |  |  |  |  |  |  |  |  |  |  |  |  |
| C[N+](C)(C)CC#CCOC(=O)Nc1cccc(Cl)c1.[Cl-] |  |  |  |  |  |  |  | 1 |  |  |  |  |  |  |  | 7.2 | 0.398 |
| O=C1CCON1CC#CCN1CCc2ccccc2C1 | > 10 |  |  | > 10 |  |  |  |  |  |  |  |  |  |  |  |  |  |
| CC(C[N+](C)(C)C)OC(N)=O (stereo unspecified) [BETHANECHOL] |  |  |  |  | 1 |  |  |  |  |  | 1 | 0.427 | 5.37 | 0.646 | 12.6 |  |  |
| Cc1cc(OCC#CC[N+]2(C)CCCC2)no1.[I-] | 2.04 |  | 5.93 | 7.51 | 0.9 |  | 6.01 | 0 | 7.68 | 7.39 | 1 | 0.55 | 6.72 | 0.251 | 1.66 |  |  |
| C[N+]1(CC#CCOC2=NOCC2)CCc2ccccc2C1 (stereo unspecified) | 0.474 |  | 2.26 | 5.66 |  |  |  |  | 6.96 | 0.887 |  |  |  |  |  |  |  |
| O=C1CCON1CC#CCN1CCCC1 | 0.07 |  | 0.222 | 0.51 |  |  |  |  | 0.905 | 0.392 |  |  |  |  |  |  |  |
| C(#CCN1CCCC1)COc1cc(-c2ccccc2)on1 | > 10 | 4.94 | 5.48 | 6.88 | 0 |  |  | 1 | 6.14 | 4.01 | 0.6 |  |  | 21.9 |  |  | 44.7 |
| C(#CCN1CCc2ccccc21)COC1=NOCC1 | > 10 |  |  | > 10 |  |  |  |  |  |  |  |  |  |  |  |  |  |
